Test results as given in ChEMBL document CHEMBL2069299, “Biologically active ester derivatives as potent inhibitors of the soluble epoxide hydrolase” (Bioorg Med Chem Lett, 2012).
Values after ≈ are worked out from the molar mass of the structure shown.

Tests used:
[1] = Stability in human liver microsomes aunder NADPH generating system at 37 degC for 60 mins by LC-MS/MS method; format: ADME, Microsome; details: read-out: Stability
Summary of the method: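 Test compound incubated with 0.125 mg human liver microsomal protein plus NADPH-generating system, shaken 37°C for 60 min. Remaining parent quantified by LC-MS/MS and expressed as percent; acid metabolites also monitored. Mean of triplicate independent analyses.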

[2] = molecular target: T1, Bifunctional epoxide hydrolase 2 (Homo sapiens, UniProt P34913); experiment: Inhibition of human soluble epoxide hydrolase pre-incubated for 5 mins at 30 degC before CMNPC fluorescent substrate addition by fluorimetric assay
T1 sequence (P34913 whole entry): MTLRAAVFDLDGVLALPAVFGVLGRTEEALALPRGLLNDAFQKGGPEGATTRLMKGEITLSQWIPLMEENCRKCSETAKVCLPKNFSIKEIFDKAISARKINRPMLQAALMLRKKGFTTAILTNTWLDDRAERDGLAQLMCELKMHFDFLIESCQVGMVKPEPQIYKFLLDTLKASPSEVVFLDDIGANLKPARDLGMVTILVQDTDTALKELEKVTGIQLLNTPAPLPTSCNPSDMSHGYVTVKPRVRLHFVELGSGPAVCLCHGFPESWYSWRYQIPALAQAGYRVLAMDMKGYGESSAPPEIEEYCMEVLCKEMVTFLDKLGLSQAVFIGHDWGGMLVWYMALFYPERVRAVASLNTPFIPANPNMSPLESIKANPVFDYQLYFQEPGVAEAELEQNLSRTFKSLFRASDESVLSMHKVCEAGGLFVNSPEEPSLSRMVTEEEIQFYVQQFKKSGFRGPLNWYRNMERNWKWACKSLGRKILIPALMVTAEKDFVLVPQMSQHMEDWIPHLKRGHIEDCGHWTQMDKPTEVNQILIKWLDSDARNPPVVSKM
Summary of the method: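 Recombinant-free detail not given; human sEH at 0.96 nM preincubated with inhibitor 5 min at 30°C in 25 mM Bis-Tris/HCl, pH 7.0, then fluorescent substrate added at 5 μM. Fluorescence read-out; IC50 reported as mean of three separate measurements, assay standard error stated as 10–20%.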

[3] = Solubility in water using 0.1 M pH 7.4 phosphate buffer by LC-MS/MS method; format: physicochemical
Summary of the method: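 Excess solid suspended in 0.1 M sodium phosphate buffer, pH 7.4; equilibrated by 1 h sonication then 24 h shaking; centrifuged. Supernatant analysed by LC-MS/MS, with amount calculated from a regression curve built for each compound from five standard solutions.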

SMILES	remaining at 1 h [1] [%]	IC50 [2] [nM]	solubility [3] [µg/mL]
O=C(NC1CCCC(C(=O)O)C1)NC12CC3CC(CC(C3)C1)C2 (stereo not given)	95	1160	–
CCCCC(C#N)OC(=O)CCCNC(=O)NC12CC3CC(CC(C3)C1)C2 (stereo not given)	–	12	–
CCOCCOCCOC(=O)CCCNC(=O)NC12CC3CC(CC(C3)C1)C2	10	67	878 (≈ 2210 µM)
CCCCC(CC)OC(=O)CCCNC(=O)NC12CC3CC(CC(C3)C1)C2 (stereo not given)	4	4	3 (≈ 7.92 µM)
CCCCCOC(=O)C1CCCC(NC(=O)NC23CC4CC(CC(C4)C2)C3)C1 (stereo not given)	–	2	–
CCCCC(C)OC(=O)CCCNC(=O)NC12CC3CC(CC(C3)C1)C2 (stereo not given)	–	4	–
CCCCCOC(=O)CCCNC(=O)NC12CC3CC(CC(C3)C1)C2	< 1	10	2 (≈ 5.71 µM)
O=C(O)CCCNC(=O)NC12CC3CC(CC(C3)C1)C2	97	684	–
CCOCCOCC(OC(=O)C1CCCC(NC(=O)NC23CC4CC(CC(C4)C2)C3)C1)c1ccccc1 (stereo not given)	32	9	41 (≈ 80 µM)
CCOCCOCC(OC(=O)CCCNC(=O)NC12CC3CC(CC(C3)C1)C2)c1ccccc1 (stereo not given)	14	4	89 (≈ 188 µM)
CCCCC(CC)OC(=O)C1CCCC(NC(=O)NC23CC4CC(CC(C4)C2)C3)C1 (stereo not given)	10	3	1 (≈ 2.39 µM)
